Test results published in PubChem BioAssay.
A number with no mark means an inactive call. Records with an inconclusive call do not appear. Activity calls are given as the source filed them.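 Rule for the calls, unless noted: active = viability at or below 27.92% in each of two runs, the all-compound median minus 4 SD; inconclusive = no clear call, values can overlap the other calls; inactive = the rest.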

Experiments:
[1] = OD615 S. cerevisiae growth inhibition, permissive medium, pilot counter-assay, permissive growth control for S. cerevisiae lifespan shortening project (AID 705;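 active = growth inhibition above 25% in both replicates, a cutoff set 3 SD above the mean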); conditions: OD615, 24 h, at 10 µM, hits give high values
Summary of the method: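 System: Engineered DeaD yeast | Buffer or medium: SC raffinose/galactose permissive medium | Doses: 10 µM single dose, 0.25% DMSO | Times: 24 h exposure, 30 °C | Measured by: OD615 turbidity read | Read-out: Yeast growth inhibition indicated by reduced 24 h OD615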

[2] = Restrictive medium S. cerevisiae growth inhibition, OD615, pilot screen of yeast lifespan reduction project, restrictive growth control (AID 706;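 active = growth inhibition above a set limit, 3 SD over mean compound inhibition, in both replicates, cut at about 43% in these data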;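 note: modified DeaD lifespan yeast strain shifted to restrictive glucose medium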); conditions: OD615, 48 h, at 10 µM, hits give high values
Summary of the method: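 Assay system: engineered S. cerevisiae DeaD strain; Buffer or medium: CSMM-D glucose medium; Dosing: 10 µM compound, 0.25% DMSO; Times: cell pre-growth 4 h, compound exposure 48 h, 30 °C; Detection: absorbance (optical density) measured at 615 nm.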

[3] = viability gain of MRP-1-high H69AR cells under doxorubicin, pilot screen, MRP-1 activator project, CellTiter-Glo, duplicate (AID 807;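 active = viability increase at or above a cutoff of the median across tested compounds plus 3 SD, cut at about 8.5% in these data, passing the limit was not always enough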;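 note: compound pretreatment 18-22 h then 72 h combined with doxorubicin; 0% = doxorubicin alone and 100% = vehicle without doxorubicin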); conditions: H69AR viability with doxorubicin, CellTiter-Glo luminescence; at 10 µM; hits give high values
[4] = growth suppression of beta-catenin knockout HCT116, pilot screen, human colon tumor cells (AID 823;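 active = cell viability at or below a set limit in both duplicate runs, the limit being the all-compound median minus 4 SD, cut at about 23% in these data, passing the limit was not always enough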;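 note: 0% = wells killed by 20 µM Hyamine and 100% = untreated DMSO cell wells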); conditions: CellTiter-Glo, 60 h, at 10 µM, hits give low values
[5] = growth suppression of PTEN-deleted HCT116, pilot screen, cell-based, HCT116 clonal line, CellTiter-Glo (AID 824); conditions: 60 h, at 10 µM, hits give low values;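 note: 0% = 20 µM Hyamine control and 100% = vehicle cell control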
[6] = inhibitors of the yeast RAM network, pilot screen, dse1pr::URA3 reporter, 5-FOA selection (AID 869;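 active = inhibition over a set limit, the all-compound mean plus 3 SD, in both replicate runs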;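 note: 0% = DMSO wells with no growth and 100% = 10 µM 1-NA-PP1 with full growth; RAM network block rescues cells from 5-FOA so hits raise OD615 growth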); conditions: S. cerevisiae dse1pr::URA3 5-FOA growth, OD615, 2 d; at 10 µM; hits give high values; strain carries analog-sensitive mutant Cbk1 kinase
[7] = RAM signaling pathway blockade in yeast – S. cerevisiae, Pdr1DBD-CYC8 efflux-inhibited sensitized strain, primary screen (AID 1298;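 active = RAM network inhibition above 8.4% in each of two replicates, 3 SD over the compound average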;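 note: 0% = DMSO untreated cells without growth and 100% = 10 µM 1-NA-PP1 full growth; higher means more yeast growth rescued from 5-FOA killing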); conditions: S. cerevisiae cbk1-as DSE1-URA3 strain, 5-FOA growth OD615, 2 d; at 50 µM; hits give high values

Structure (SMILES) | growth inhibition [1] [%] | growth inhibition [2] [%] | viability increase [3] [%] | viability [4] | viability [5] | inhibition [6] [%] | RAM network inhibition [7] [%]
CC(=O)/C(C(=N)N1CCN(Cc2ccccc2)CC1)=C(\C)O | -12.7 | -5.25 | -0.02 | 103% | 101% | 2.4 | 2.85
O=C(NCCO)c1ccc(-c2nnc(N3CCOCC3)c3ccccc23)cc1 | -8.54 | -14.4 | 0.15 | 89.1% | 89.6% | 0.425 | 3.24
CCN1c2ccccc2NC2N=C(OC)C(c3ccccc3)C21 (configuration not stated) | -38.2 | 7.12 | -8.25 | 3.31% (active) | 2.97% (active) | 2.47 | 3.8
Cc1onc(-c2ccccc2Cl)c1C(=O)N(C)C1CCCCC1 | -18.5 | -9.2 | -2.42 | 46.5% | 63.2% | -0.15 | 2.15
CCn1cc(C2=NC(c3ccccc3)CO2)c2ccccc21 (configuration not stated) | -11 | -8.14 | -4.95 | 91.6% | 83.3% | 1.46 | 0.69
CCOC(=O)c1sc(NCCNc2nc(C)c(C(=O)OCC)s2)nc1C | 2.36 | -21.8 | -3.12 | 94.1% | 89% | 0.595 | 5.86
COC1=CC(=O)OC12CCCCC2 | 3.99 | -2.73 | -0.88 | 94.7% | 95.8% | 1.27 | 2.11
CCCS(=O)(=O)N1CCn2c(nc3ccccc32)C1 | 0.585 | -2.62 | -0.37 | 106% | 102% | 2.19 | 2.93
Cc1nnc(SCC(=O)Nc2ccc3c(c2)COC3=O)n1-c1ccccc1 | -9.99 | 0.555 | -0.13 | 98.8% | 92.8% | 3.27 | 1.16
Cc1cc(=O)[nH]c(SCc2cc(=O)n3nc(C)sc3n2)n1 | 4.53 | -7.55 | -1 | 104% | 96.5% | 1.32 | 5.96
CC(C)OC(=O)c1nnc(Cc2ccc(F)cc2)o1 | 4.28 | 8.2 | 2.12 | 113% | 107% | 0.82 | 7.85
CCCCn1nc(NC(=O)c2cccs2)c2cc3ccccc3nc21 | -22.7 | -8.93 | 1.45 | 54.6% | 48.3% | 0.55 | 4.61
CC1=C(C(=O)OCC(C)C)C(c2ccccc2Cl)NC(=O)N1C (configuration not stated) | -4.34 | -8.57 | -3.3 | 58.5% | 67.8% | 0.59 | 1.74
Cc1cc(N2CCC(N(C)C3CCCC3)CC2)nc2cc(O)ccc12 | -8.33 | -9.98 | -7.96 | 53.9% | 53.7% | 2.4 | 2.21
O=C(CNC(=O)c1ccccc1F)NC1CC1 | -8.56 | -2.84 | -2.87 | 99.3% | 96.4% | 0.76 | 6.17
Cc1ccnc(SCC(=O)O)n1 | -0.18 | -10.8 | -1.15 | 101% | 101% | 1.29 | 1.08
COc1ccccc1NC(=O)CSc1nc2sc(C)c(C)c2c(=O)n1Cc1ccco1 | 9.68 | 9.95 | -3.07 | 91% | 92% | 2.17 | 3.57
COc1ccc(NC(=O)N(Cc2cccnc2)Cc2ccccc2Cl)c(OC)c1 | 0.09 | -1.88 | -3.53 | 91.2% | 93.9% | 1.02 | -0.05

Structure (SMILES) | growth inhibition [1] [%] | growth inhibition [2] [%] | viability increase [3] [%] | viability [4] | viability [5] | inhibition [6] [%] | RAM network inhibition [7] [%]
CCOC(=O)C1=C(C)NC(=O)NC1c1c(O)ccc2ccccc12 (configuration not stated) | -11.6 | -12.7 | -3.39 | 97.6% | 95.4% | 0.77 | 2.29
COC(=O)c1ccc(CSc2nc3c(c(=O)n2-c2ccc(F)cc2)SCC3)o1 | -7.83 | -16.6 | -3.02 | 83.7% | 81.3% | 1.3 | 1.52
COc1ccc(S(=O)(=O)NCC2CCC(C(=O)N3CCC4(CC3)OCCO4)CC2)cc1 (configuration not stated) | -5.13 | -3.68 | -1.38 | 94.2% | 90.6% | 0.81 | 2.29
CC1(C)CC(=O)c2sc(NC(=O)CN3C(=O)CCC3=O)nc2C1 | -6.85 | 0.48 | -1.54 | 103% | 103% | 0.685 | 2.38
COc1ccccc1-c1nnc(NC(=O)c2ccccc2F)o1 | -16.6 | -17.1 | -5.55 | 88.3% | 89.7% | 1.22 | 0.16
CCOC(=O)N1CCN(C(=O)Cc2ccc(Cl)cc2)CC1 | 3.9 | -5.01 | -1.27 | 99.2% | 95.3% | 2.03 | 6.67
CC(C)CC(=O)Nc1ccc2oc(-c3cccnc3)nc2c1 | 2.48 | 2.53 | -1.73 | 100% | 94% | 1.53 | -0.72
O=S(=O)(NCCc1cn2ccccc2n1)c1ccc2c(c1)OCCO2 | -2.27 | -2.71 | -2.56 | 105% | 97% | 1.62 | 2.25
COc1ccc(C(=O)C(OC(=O)CNC(=O)c2ccco2)c2ccccc2)cc1 (configuration not stated) | -11.8 | 3.51 | -3.65 | 100% | 102% | 1.49 | 2.66
Nc1[nH]nc2nc(N3CCOCC3)nc(-c3ccccc3)c12 | -7.04 | 4.65 | -4.39 | 88.2% | 88.3% | 2.38 | 1.55
Cc1cc(C(F)(F)F)nc(NCc2ccc(F)cc2)n1 | -1.39 | -13 | -1.57 | 90.5% | 86.7% | 1.39 | 0.79
CCOC(=O)c1ccc(NC2c3ccccc3C(=O)N2c2cccnc2)cc1 (configuration not stated) | 0.43 | 1.2 | -3.72 | 65.5% | 67.6% | 0.67 | 2.21
CC(C)Cc1cc(C(=O)Nc2ccc(F)cc2F)no1 | -18.9 | -23.4 | 1.32 | 100% | 98.6% | 0.505 | 0.21
Cc1ccc(-c2nn3c(C)nnc3s2)cc1NC(=O)C(C)C | -1.65 | 13.7 | -2.89 | 110% | 105% | 0.965 | -0.58
COc1ccc(OC)c(CNC(=O)Cc2c(C(=O)O)[nH]c3ccccc23)c1 | -7.09 | -25 | -0.54 | 104% | 101% | -0.185 | 5.43
CCC(C)(C(=O)NC1CCCCC1)N(Cc1ccco1)C(=O)CNC(=O)c1ccccc1 (configuration not stated) | -14.3 | -12.2 | -3.39 | 83.5% | 90.1% | 0.145 | 6.49
Cc1ccc(N(C(C)C(=O)O)S(=O)(=O)c2cccnc2)cc1 (configuration not stated) | 2.72 | 0.165 | -1.52 | 95.1% | 101% | -0.19 | 1.61
CSc1nnc(-c2ccco2)n1-c1ccccc1 | -6.73 | 6.08 | -0.4 | 94.6% | 90% | 2.92 | 5.77
